Laboratory results: PMC6710528 (British Journal of Clinical Pharmacology, 2019)
Entries after “also recorded” stand apart in the source; their conditions may differ. Like-named read-outs stand apart in the source and are kept apart here. Blank lines part the entries; values can stand above or below the molecule they belong to.

Tests used:
[1] = 12-lead electrocardiograms: QTcF interval by ICH E14 category; type: in vivo, human (healthy subjects); conditions: single 30-mg dose alone or with ketoconazole or fluconazole
[2] = ref data on file, Daiichi Sankyo, Inc; cited from earlier work
[3] = Safety: adverse event evaluation; type: in vivo, human (healthy subjects)
Method in brief: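 Healthy males and females aged 18–55 years were randomised 1:1:1 to strong inhibitor + test compound, moderate inhibitor + test compound, or test compound alone. A single oral 30 mg dose was given on Day 8. The safety population was everyone who received the test compound or ≥1 inhibitor dose. Assessments included physical exams, vital signs, 12‑lead ECG, haematology, chemistry and urinalysis. AEs were graded for severity, relation to study drugs and clinical significance through Day 29.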

[4] = type: in vivo, human (healthy subjects); conditions: for Tmax / AUC(0-inf) / AUC(0-t) / half-life / Cmax: human, plasma, oral; for AUC(0-inf): AUCinf; for AUC(0-inf) / AUC(0-t) / Cmax: geometric LS mean (SE); for AUC(0-t): AUClast; for half-life: Mean T1/2 (CV%); for Increase in T1/2: quizartinib coadministered with ketoconazole; for Geometric mean CL/F (%CV): quizartinib
[5] = Plasma concentrations of ketoconazole and fluconazole to confirm steady state; type: in vivo, human (healthy subjects); conditions: 200 mg twice daily
Method in brief: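 Inhibitors were given orally for 8 days (moderate inhibitor: 200 mg twice daily) before the test compound. Blood was drawn before the morning dose on Days 6–8. On Day 8 it was also drawn at 2 and 12 h post-dose for the strong inhibitor, and at 3 and 12 h for the moderate inhibitor. Plasma levels were measured by validated LC–MS/MS and reported as mean ± standard deviation.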

[6] = C-QTc model, phase 2 data; ref data on file, Daiichi Sankyo, Inc; cited from earlier work
[7] = 30 mg, quizartinib in plasma, single 30-mg dose of quizartinib alone
[8] = 200 mg, quizartinib in plasma, single 30-mg dose with fluconazole 200 mg twice daily
[9] = 200 mg, quizartinib in plasma, single 30-mg dose with ketoconazole 200 mg twice daily
[10] = with fluconazole coadministration
[11] = with ketoconazole coadministration vs quizartinib alone
[12] = AC886 in plasma, (Ketoconazole + Quizartinib)/(Quizartinib)

SMILES: CC(C)(C)c1cc(NC(=O)Nc2ccc(-c3cn4c(n3)sc3cc(OCCN5CCOCC5)ccc34)cc2)no1 [quizartinib]
- Vital signs and changes to QTcF, haematology or clinical chemistry [1]: No significant abnormalities in vital signs or changes to QTcF
- Median effective half-life [2]: 73 h
- Serious adverse events ([3]; all treatment arms): no serious adverse events or deaths occurred; also recorded: no serious AEs observed
- Subjects who experienced at least 1 AE ([3]; fluconazole + quizartinib arm): 14 (45.2%) subjects (%)
- Subjects with AEs considered possibly related to quizartinib ([3]; fluconazole + quizartinib arm): 1 subjects
- Subjects with AEs considered possibly related to quizartinib ([3]; ketoconazole + quizartinib arm): 1 subjects
- Subjects who experienced quizartinib-related adverse events ([3]; overall): 5.4%
- Subjects with AEs considered possibly related to quizartinib ([3]; overall (n = 93)): 5 (5.4%) subjects (%)
- Subjects who experienced at least 1 AE ([3]; quizartinib + ketoconazole arm): 9 (29.0%) subjects (%)
- Subjects who experienced at least 1 AE ([3]; quizartinib arm): 13 (41.9%) subjects (%)
- Subjects with AEs considered possibly related to quizartinib ([3]; quizartinib arm): 3 subjects
- Increase in quizartinib exposure ([4]; coadministration with moderate CYP3A inhibitor fluconazole): ≤ 20%
- Tmax ([4]; 30 mg): 4 h
- AUC(0-inf) [4, 7]: 9630 ng·h/mL
- AUC(0-t) [4, 7]: 9100 ng·h/mL
- half-life [4, 7]: 4.08 days
- Tmax ([4]; 200 mg): 4 h
- AUC(0-inf) [4, 8]: 11500 ng·h/mL
- AUC(0-inf) [4, 9]: 18700 ng·h/mL
- AUC(0-t) [4, 8]: 10900 ng·h/mL
- AUC(0-t) [4, 9]: 17000 ng·h/mL
- Cmax [4, 8]: 116 ng/mL
- Cmax [4, 9]: 121 ng/mL
- half-life [4, 8]: 4.67 days
- half-life [4, 9]: 6.04 days
- Decrease in CL/F ([4]; ketoconazole coadministered with quizartinib): 50%
- Increase in T1/2 [4]: 46%
- Median Tmax (min, max) ([4]; quizartinib in plasma, single 30-mg dose with fluconazole 200 mg twice daily): 4.0 (2.0, 5.0) [n = 28] h
- Mean T1/2 (CV%) ([4]; quizartinib in plasma, single 30-mg dose with ketoconazole 200 mg twice daily): 149 (23.0) [n = 28] h
- Geometric mean CL/F (%CV) ([4]; single 30-mg dose of quizartinib alone): 2.75 (35.9) [n = 29] L/h
- Geometric mean CL/F (%CV) ([4]; single 30-mg dose with fluconazole 200 mg twice daily): 2.29 (34.3) [n = 28] L/h
- Geometric mean CL/F (%CV) ([4]; single 30-mg dose with ketoconazole 200 mg twice daily): 1.42 (26.1) [n = 28] L/h
- Change in CL/F [4, 10]: ~17%
- Change in mean T1/2 [4, 10]: ~ 10%
- Increase in geometric LS mean AUCinf [4, 10]: 20%
- Increase in geometric LS mean AUClast [4, 10]: 20%
- Increase in geometric LS mean Cmax [4, 10]: 11%
- Increase in geometric LS mean AUCinf [4, 11]: 94%
- Increase in geometric LS mean AUClast [4, 11]: 86%
- Increase in geometric LS mean Cmax [4, 11]: 17%

- Mean (± standard deviation) plasma concentration ([5]; predose on Day 6): 13.2 ± 4.1 µg/mL
- Mean (± standard deviation) plasma concentration ([5]; predose on Day 7): 13.8 ± 3.8 µg/mL
- Mean (± standard deviation) plasma concentration ([5]; predose on Day 8): 14.5 ± 3.7 µg/mL
SMILES: OC(Cn1cncn1)(Cn1cncn1)c1ccc(F)cc1F [fluconazole]

- Mean (± standard deviation) plasma concentration ([5]; predose on Day 6): 1.5 ± 0.8 µg/mL
- Mean (± standard deviation) plasma concentration ([5]; predose on Day 7): 1.4 ± 0.7 µg/mL
- Mean (± standard deviation) plasma concentration ([5]; predose on Day 8): 1.4 ± 0.8 µg/mL
SMILES: CC(=O)N1CCN(c2ccc(OCC3COC(Cn4ccnc4)(c4ccc(Cl)cc4Cl)O3)cc2)CC1 (stereo not drawn) [ketoconazole]

- AUCinf, ratio of geometric LS mean (90% CI) [4, 12]: 85%
- AUClast, ratio of geometric LS mean (90% CI) [4, 12]: 67%
- Cmax, ratio of geometric LS mean (90% CI) [4, 12]: 40%
- Median Tmax (min, max) ([4]; AC886 in plasma, single 30-mg dose of quizartinib alone): 5.1 h
- Median Tmax (min, max) ([4]; AC886 in plasma, single 30-mg quizartinib dose with fluconazole): 5.0 h
- Median Tmax (min, max) ([4]; AC886 in plasma, single 30-mg quizartinib dose with ketoconazole): 48.0 h
- Ratio of geometric LS means of Cmax of AC886 to Cmax of quizartinib ([4]; fluconazole + quizartinib arm): 0.12
- Ratio of geometric LS means of Cmax of AC886 to Cmax of quizartinib ([4]; ketoconazole + quizartinib arm): 0.04
- Ratio of geometric LS means of Cmax of AC886 to Cmax of quizartinib ([4]; quizartinib arm): 0.13
- Increase in T1/2 [4]: 96%
SMILES: CC(C)(CO)c1cc(NC(=O)Nc2ccc(-c3cn4c(n3)sc3cc(OCCN5CCOCC5)ccc34)cc2)no1 [AC886]
- Effect on QTcF, fold lower than quizartinib [6]: 10 fold
